Reference: ChEMBL document CHEMBL5724801, “EUbOPEN Chemogenomics Library - Multiplex” (2024)
“And” between values parts separate entries of the source, which are not always exact repeats. Identical values can stand only once.

Tested on: U2OS
Assay: Multiplex assay against U2OS
Format: toxicity, cell-based
Conditions: human
In short: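 Live cells carried four stains from seeding: Hoechst33342, BioTracker Green Microtubule Cytoskeleton Dye, MitoTracker Red and Annexin V Alexa Fluor 680. They were imaged on a CQ1 microscope at 37°C and 5% CO2 after compound addition. Using CellPathfinder machine-learning gating, cells were split into Hoechst high-intensity objects or normal cells, normal cells into healthy, pyknosed or fragmented nuclei, and pyknosed cells into mitotic or apoptotic; tubulin, mitochondrial-mass and membrane-permeability phenotypes are per cents of healthy-nucleus cells.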

[1] = 12 h, 1 µM, compound concentration 1 uM
[2] = 12 h, 10 µM, compound concentration 10 uM
[3] = 24 h, 1 µM, compound concentration 1 uM
[4] = 24 h, 10 µM, compound concentration 10 uM
[5] = 48 h, 1 µM, compound concentration 1 uM
[6] = 48 h, 10 µM, compound concentration 10 uM

SMILES: Cc1nc2ccc(Oc3ccc(F)cc3)cc2c(=O)n1C[C@H]1CCCN(C(C)C)C1.Cl
- Population Apoptotic (%) [1]: 83% and 60%
- Population Fragmented Nuclei (%) [1]: 25% and 14%
- Population Healthy Nuclei (%) [1]: 64% and 81%
- Population Hoechst High Intensity Objects (%) [1]: 3% and 1%
- Population Membrane Permeable-Phenotype (%) [1]: 9% and 17%
- Population Mitochondria Different-Phenotype (%) [1]: 3% and 7%
- Population Mitotic Cells (%) [1]: 16% and 40%
- Population Normal (%) [1]: 96% and 98%
- Population Pyknosed Nuclei (%) [1]: 10% and 4%
- Population Tubulin-Different-Phenotype (%) [1]: 7% and 9%
- Total Cell Count [1]: 244 and 125
- Population Apoptotic (%) [2]: 65% and 78%
- Population Fragmented Nuclei (%) [2]: 25% and 24%
- Population Healthy Nuclei (%) [2]: 59% and 58%
- Population Hoechst High Intensity Objects (%) [2]: 3% and 4%
- Population Membrane Permeable-Phenotype (%) [2]: 58% and 25%
- Population Mitochondria Different-Phenotype (%) [2]: 61% and 75%
- Population Mitotic Cells (%) [2]: 35% and 21%
- Population Normal (%) [2]: 96% and 95%
- Population Pyknosed Nuclei (%) [2]: 15% and 17%
- Population Tubulin-Different-Phenotype (%) [2]: 63% and 47%
- Population Apoptotic (%) [3]: 78% and 80%
- Population Fragmented Nuclei (%) [3]: 23% and 21%
- Population Healthy Nuclei (%) [3]: 65% and 71%
- Population Hoechst High Intensity Objects (%) [3]: 4% and 2%
- Population Membrane Permeable-Phenotype (%) [3]: 7% and 11%
- Population Mitochondria Different-Phenotype (%) [3]: 5% and 9%
- Population Mitotic Cells (%) [3]: 21% and 20%
- Population Normal (%) [3]: 95% and 97%
- Population Pyknosed Nuclei (%) [3]: 10% and 6%
- Population Tubulin-Different-Phenotype (%) [3]: 4% and 8%
- Total Cell Count [3]: 276 and 146
- Population Apoptotic (%) [4]: 77% and 76%
- Population Fragmented Nuclei (%) [4]: 25% and 22%
- Population Healthy Nuclei (%) [4]: 57% and 52%
- Population Hoechst High Intensity Objects (%) [4]: 4% and 6%
- Population Membrane Permeable-Phenotype (%) [4]: 37% and 22%
- Population Mitochondria Different-Phenotype (%) [4]: 63% and 62%
- Population Mitotic Cells (%) [4]: 22% and 23%
- Population Normal (%) [4]: 95% and 93%
- Population Pyknosed Nuclei (%) [4]: 16% and 24%
- Population Tubulin-Different-Phenotype (%) [4]: 47% and 40%
- Population Apoptotic (%) [5]: 84% and 93%
- Population Fragmented Nuclei (%) [5]: 19%
- Population Healthy Nuclei (%) [5]: 69% and 72%
- Population Hoechst High Intensity Objects (%) [5]: 1% and 0%
- Population Membrane Permeable-Phenotype (%) [5]: 7%
- Population Mitochondria Different-Phenotype (%) [5]: 5%
- Population Mitotic Cells (%) [5]: 15% and 6%
- Population Normal (%) [5]: 98% and 99%
- Population Pyknosed Nuclei (%) [5]: 10% and 7%
- Population Tubulin-Different-Phenotype (%) [5]: 4% and 6%
- Total Cell Count [5]: 371 and 213
- Population Apoptotic (%) [6]: 77% and 88%
- Population Fragmented Nuclei (%) [6]: 29%
- Population Healthy Nuclei (%) [6]: 54% and 51%
- Population Hoechst High Intensity Objects (%) [6]: 5% and 8%
- Population Membrane Permeable-Phenotype (%) [6]: 29% and 27%
- Population Mitochondria Different-Phenotype (%) [6]: 36% and 41%
- Population Mitotic Cells (%) [6]: 22% and 11%
- Population Normal (%) [6]: 94% and 91%
- Population Pyknosed Nuclei (%) [6]: 16% and 19%
- Population Tubulin-Different-Phenotype (%) [6]: 23% and 35%

SMILES: CC1(COc2ccc3c(c2)ncn3-c2ccc3cccc(N4CCC(N)CC4)c3n2)COC1 [CRENOLANIB]
- Population Apoptotic (%) [1]: 58% and 25%
- Population Fragmented Nuclei (%) [1]: 36% and 28%
- Population Healthy Nuclei (%) [1]: 50% and 60%
- Population Hoechst High Intensity Objects (%) [1]: 9% and 13%
- Population Membrane Permeable-Phenotype (%) [1]: 87% and 82%
- Population Mitochondria Different-Phenotype (%) [1]: 51% and 73%
- Population Mitotic Cells (%) [1]: 41% and 75%
- Population Normal (%) [1]: 90% and 86%
- Population Pyknosed Nuclei (%) [1]: 13% and 10%
- Population Tubulin-Different-Phenotype (%) [1]: 92% and 88%
- Total Cell Count [1]: 143 and 86
- Population Apoptotic (%) [2]: 81% and 92%
- Population Fragmented Nuclei (%) [2]: 43% and 37%
- Population Healthy Nuclei (%) [2]: 11% and 21%
- Population Hoechst High Intensity Objects (%) [2]: 21% and 24%
- Population Membrane Permeable-Phenotype (%) [2]: 76% and 47%
- Population Mitochondria Different-Phenotype (%) [2]: 80% and 76%
- Population Mitotic Cells (%) [2]: 18% and 7%
- Population Normal (%) [2]: 78% and 75%
- Population Pyknosed Nuclei (%) [2]: 44% and 41%
- Population Tubulin-Different-Phenotype (%) [2]: 88% and 85%
- Total Cell Count [2]: 274
- Population Apoptotic (%) [3]: 71% and 54%
- Population Fragmented Nuclei (%) [3]: 39% and 25%
- Population Healthy Nuclei (%) [3]: 45% and 62%
- Population Hoechst High Intensity Objects (%) [3]: 9% and 10%
- Population Membrane Permeable-Phenotype (%) [3]: 71% and 67%
- Population Mitochondria Different-Phenotype (%) [3]: 62% and 67%
- Population Mitotic Cells (%) [3]: 28% and 45%
- Population Normal (%) [3]: 90% and 89%
- Population Pyknosed Nuclei (%) [3]: 14% and 12%
- Population Tubulin-Different-Phenotype (%) [3]: 87% and 72%
- Total Cell Count [3]: 156 and 98
- Population Apoptotic (%) [4]: 93% and 100%
- Population Fragmented Nuclei (%) [4]: 46% and 53%
- Population Healthy Nuclei (%) [4]: 8% and 11%
- Population Hoechst High Intensity Objects (%) [4]: 37% and 36%
- Population Membrane Permeable-Phenotype (%) [4]: 42% and 44%
- Population Mitochondria Different-Phenotype (%) [4]: 50% and 77%
- Population Mitotic Cells (%) [4]: 6% and 0%
- Population Normal (%) [4]: 62% and 63%
- Population Pyknosed Nuclei (%) [4]: 45% and 34%
- Population Tubulin-Different-Phenotype (%) [4]: 50% and 77%
- Total Cell Count [4]: 254
- Population Apoptotic (%) [5]: 88% and 62%
- Population Fragmented Nuclei (%) [5]: 41% and 37%
- Population Healthy Nuclei (%) [5]: 43% and 48%
- Population Hoechst High Intensity Objects (%) [5]: 8% and 4%
- Population Membrane Permeable-Phenotype (%) [5]: 35% and 53%
- Population Mitochondria Different-Phenotype (%) [5]: 40% and 37%
- Population Normal (%) [5]: 91% and 95%
- Population Pyknosed Nuclei (%) [5]: 14% and 13%
- Population Tubulin-Different-Phenotype (%) [5]: 44% and 51%
- Total Cell Count [5]: 186
- Population Apoptotic (%) [6]: 100%
- Population Fragmented Nuclei (%) [6]: 51% and 57%
- Population Healthy Nuclei (%) [6]: 11% and 13%
- Population Hoechst High Intensity Objects (%) [6]: 42% and 29%
- Population Membrane Permeable-Phenotype (%) [6]: 43% and 50%
- Population Mitochondria Different-Phenotype (%) [6]: 37% and 35%
- Population Mitotic Cells (%) [6]: 0%
- Population Normal (%) [6]: 58% and 70%
- Population Pyknosed Nuclei (%) [6]: 37% and 28%
- Population Tubulin-Different-Phenotype (%) [6]: 56% and 28%
- Total Cell Count [6]: 250 and 144

SMILES: CCC(=N\O)/C(C)=C/c1ccc(F)cc1 [A-079]
- Population Apoptotic (%) [1]: 48.57% and 40.91%
- Population Fragmented Nuclei (%) [1]: 1.07% and 0%
- Population Healthy Nuclei (%) [1]: 91.47% and 83.94%
- Population Hoechst High Intensity Objects (%) [1]: 0%
- Population Membrane Permeable-Phenotype (%) [1]: 0.47% and 1.74%
- Population Mitochondria Different-Phenotype (%) [1]: 0% and 11.3%
- Population Mitotic Cells (%) [1]: 51.43% and 59.09%
- Population Normal (%) [1]: 100%
- Population Pyknosed Nuclei (%) [1]: 7.46% and 16.06%
- Population Tubulin-Different-Phenotype (%) [1]: 0.47% and 1.74%
- Population Apoptotic (%) [2]: 36.67% and 36.84%
- Population Fragmented Nuclei (%) [2]: 3.39% and 2.96%
- Population Healthy Nuclei (%) [2]: 88.14% and 82.96%
- Population Hoechst High Intensity Objects (%) [2]: 0%
- Population Membrane Permeable-Phenotype (%) [2]: 1.6% and 0.89%
- Population Mitochondria Different-Phenotype (%) [2]: 0% and 4.46%
- Population Mitotic Cells (%) [2]: 63.33% and 63.16%
- Population Normal (%) [2]: 100%
- Population Pyknosed Nuclei (%) [2]: 8.47% and 14.07%
- Population Tubulin-Different-Phenotype (%) [2]: 0.64% and 0.89%
- Total Cell Count [2]: 354 and 135
- Population Apoptotic (%) [3]: 36.36% and 42.86%
- Population Fragmented Nuclei (%) [3]: 0.47% and 0.53%
- Population Healthy Nuclei (%) [3]: 90.89% and 88.24%
- Population Hoechst High Intensity Objects (%) [3]: 0%
- Population Membrane Permeable-Phenotype (%) [3]: 0.86% and 1.82%
- Population Mitochondria Different-Phenotype (%) [3]: 0% and 3.03%
- Population Mitotic Cells (%) [3]: 63.64% and 57.14%
- Population Normal (%) [3]: 100%
- Population Pyknosed Nuclei (%) [3]: 8.63% and 11.23%
- Population Tubulin-Different-Phenotype (%) [3]: 0.17% and 0.61%
- Population Apoptotic (%) [4]: 43.18% and 38.1%
- Population Fragmented Nuclei (%) [4]: 2.04% and 1.9%
- Population Healthy Nuclei (%) [4]: 88.96% and 84.81%
- Population Hoechst High Intensity Objects (%) [4]: 0%
- Population Membrane Permeable-Phenotype (%) [4]: 0.46% and 2.99%
- Population Mitochondria Different-Phenotype (%) [4]: 0% and 8.21%
- Population Mitotic Cells (%) [4]: 56.82% and 61.9%
- Population Normal (%) [4]: 100%
- Population Pyknosed Nuclei (%) [4]: 9% and 13.29%
- Population Tubulin-Different-Phenotype (%) [4]: 0.23% and 0.75%
- Population Apoptotic (%) [5]: 43.75% and 67.74%
- Population Fragmented Nuclei (%) [5]: 3.57% and 1.19%
- Population Healthy Nuclei (%) [5]: 86.9% and 89.55%
- Population Hoechst High Intensity Objects (%) [5]: 0%
- Population Membrane Permeable-Phenotype (%) [5]: 0.29% and 1.67%
- Population Mitochondria Different-Phenotype (%) [5]: 0.1% and 3%
- Population Mitotic Cells (%) [5]: 56.25% and 32.26%
- Population Normal (%) [5]: 100%
- Population Pyknosed Nuclei (%) [5]: 9.52% and 9.25%
- Population Tubulin-Different-Phenotype (%) [5]: 0.2% and 1%
- Population Apoptotic (%) [6]: 34.57% and 41.18%
- Population Fragmented Nuclei (%) [6]: 3.23% and 2.2%
- Population Healthy Nuclei (%) [6]: 88.86% and 85.35%
- Population Hoechst High Intensity Objects (%) [6]: 0%
- Population Membrane Permeable-Phenotype (%) [6]: 0.55% and 1.72%
- Population Mitochondria Different-Phenotype (%) [6]: 0.11% and 5.58%
- Population Mitotic Cells (%) [6]: 65.43% and 58.82%
- Population Normal (%) [6]: 100%
- Population Pyknosed Nuclei (%) [6]: 7.92% and 12.45%
- Population Tubulin-Different-Phenotype (%) [6]: 0.33% and 0%
